Experimental data: ChEMBL document CHEMBL4823251, “Structure-Based Exploration of Selectivity for ATM Inhibitors in Huntington's Disease” (J Med Chem, 2021)
Values after ≈ are worked out from the molar mass of the structure shown.

Key:
[1] = Kinetic solubility of the compound in pH 7.4 PBS buffer incubated for 2 hrs using orbital shaker by LC-UV mass spectrometry; format: physicochemical; conditions: read-out: Kinetic_solubility
Method in brief: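 Shaken on an orbital shaker for 2 h at room temperature, then filtered. Filtrate analysed by LC-UV with MS confirmation, calibrated against 200 μM and 10 μM DMSO dilutions.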

[2] = molecular target: T1, Serine-protein kinase ATM (Homo sapiens, UniProt Q13315); assay: Inhibition of full length recombinant FLAG-tagged human ATM assessed as decrease in p53 S15 phosphorylation using full length myc-tagged p53 as substrate incubated for 30 mins in presence of ATP by ELISA
T1 sequence (Q13315 whole entry): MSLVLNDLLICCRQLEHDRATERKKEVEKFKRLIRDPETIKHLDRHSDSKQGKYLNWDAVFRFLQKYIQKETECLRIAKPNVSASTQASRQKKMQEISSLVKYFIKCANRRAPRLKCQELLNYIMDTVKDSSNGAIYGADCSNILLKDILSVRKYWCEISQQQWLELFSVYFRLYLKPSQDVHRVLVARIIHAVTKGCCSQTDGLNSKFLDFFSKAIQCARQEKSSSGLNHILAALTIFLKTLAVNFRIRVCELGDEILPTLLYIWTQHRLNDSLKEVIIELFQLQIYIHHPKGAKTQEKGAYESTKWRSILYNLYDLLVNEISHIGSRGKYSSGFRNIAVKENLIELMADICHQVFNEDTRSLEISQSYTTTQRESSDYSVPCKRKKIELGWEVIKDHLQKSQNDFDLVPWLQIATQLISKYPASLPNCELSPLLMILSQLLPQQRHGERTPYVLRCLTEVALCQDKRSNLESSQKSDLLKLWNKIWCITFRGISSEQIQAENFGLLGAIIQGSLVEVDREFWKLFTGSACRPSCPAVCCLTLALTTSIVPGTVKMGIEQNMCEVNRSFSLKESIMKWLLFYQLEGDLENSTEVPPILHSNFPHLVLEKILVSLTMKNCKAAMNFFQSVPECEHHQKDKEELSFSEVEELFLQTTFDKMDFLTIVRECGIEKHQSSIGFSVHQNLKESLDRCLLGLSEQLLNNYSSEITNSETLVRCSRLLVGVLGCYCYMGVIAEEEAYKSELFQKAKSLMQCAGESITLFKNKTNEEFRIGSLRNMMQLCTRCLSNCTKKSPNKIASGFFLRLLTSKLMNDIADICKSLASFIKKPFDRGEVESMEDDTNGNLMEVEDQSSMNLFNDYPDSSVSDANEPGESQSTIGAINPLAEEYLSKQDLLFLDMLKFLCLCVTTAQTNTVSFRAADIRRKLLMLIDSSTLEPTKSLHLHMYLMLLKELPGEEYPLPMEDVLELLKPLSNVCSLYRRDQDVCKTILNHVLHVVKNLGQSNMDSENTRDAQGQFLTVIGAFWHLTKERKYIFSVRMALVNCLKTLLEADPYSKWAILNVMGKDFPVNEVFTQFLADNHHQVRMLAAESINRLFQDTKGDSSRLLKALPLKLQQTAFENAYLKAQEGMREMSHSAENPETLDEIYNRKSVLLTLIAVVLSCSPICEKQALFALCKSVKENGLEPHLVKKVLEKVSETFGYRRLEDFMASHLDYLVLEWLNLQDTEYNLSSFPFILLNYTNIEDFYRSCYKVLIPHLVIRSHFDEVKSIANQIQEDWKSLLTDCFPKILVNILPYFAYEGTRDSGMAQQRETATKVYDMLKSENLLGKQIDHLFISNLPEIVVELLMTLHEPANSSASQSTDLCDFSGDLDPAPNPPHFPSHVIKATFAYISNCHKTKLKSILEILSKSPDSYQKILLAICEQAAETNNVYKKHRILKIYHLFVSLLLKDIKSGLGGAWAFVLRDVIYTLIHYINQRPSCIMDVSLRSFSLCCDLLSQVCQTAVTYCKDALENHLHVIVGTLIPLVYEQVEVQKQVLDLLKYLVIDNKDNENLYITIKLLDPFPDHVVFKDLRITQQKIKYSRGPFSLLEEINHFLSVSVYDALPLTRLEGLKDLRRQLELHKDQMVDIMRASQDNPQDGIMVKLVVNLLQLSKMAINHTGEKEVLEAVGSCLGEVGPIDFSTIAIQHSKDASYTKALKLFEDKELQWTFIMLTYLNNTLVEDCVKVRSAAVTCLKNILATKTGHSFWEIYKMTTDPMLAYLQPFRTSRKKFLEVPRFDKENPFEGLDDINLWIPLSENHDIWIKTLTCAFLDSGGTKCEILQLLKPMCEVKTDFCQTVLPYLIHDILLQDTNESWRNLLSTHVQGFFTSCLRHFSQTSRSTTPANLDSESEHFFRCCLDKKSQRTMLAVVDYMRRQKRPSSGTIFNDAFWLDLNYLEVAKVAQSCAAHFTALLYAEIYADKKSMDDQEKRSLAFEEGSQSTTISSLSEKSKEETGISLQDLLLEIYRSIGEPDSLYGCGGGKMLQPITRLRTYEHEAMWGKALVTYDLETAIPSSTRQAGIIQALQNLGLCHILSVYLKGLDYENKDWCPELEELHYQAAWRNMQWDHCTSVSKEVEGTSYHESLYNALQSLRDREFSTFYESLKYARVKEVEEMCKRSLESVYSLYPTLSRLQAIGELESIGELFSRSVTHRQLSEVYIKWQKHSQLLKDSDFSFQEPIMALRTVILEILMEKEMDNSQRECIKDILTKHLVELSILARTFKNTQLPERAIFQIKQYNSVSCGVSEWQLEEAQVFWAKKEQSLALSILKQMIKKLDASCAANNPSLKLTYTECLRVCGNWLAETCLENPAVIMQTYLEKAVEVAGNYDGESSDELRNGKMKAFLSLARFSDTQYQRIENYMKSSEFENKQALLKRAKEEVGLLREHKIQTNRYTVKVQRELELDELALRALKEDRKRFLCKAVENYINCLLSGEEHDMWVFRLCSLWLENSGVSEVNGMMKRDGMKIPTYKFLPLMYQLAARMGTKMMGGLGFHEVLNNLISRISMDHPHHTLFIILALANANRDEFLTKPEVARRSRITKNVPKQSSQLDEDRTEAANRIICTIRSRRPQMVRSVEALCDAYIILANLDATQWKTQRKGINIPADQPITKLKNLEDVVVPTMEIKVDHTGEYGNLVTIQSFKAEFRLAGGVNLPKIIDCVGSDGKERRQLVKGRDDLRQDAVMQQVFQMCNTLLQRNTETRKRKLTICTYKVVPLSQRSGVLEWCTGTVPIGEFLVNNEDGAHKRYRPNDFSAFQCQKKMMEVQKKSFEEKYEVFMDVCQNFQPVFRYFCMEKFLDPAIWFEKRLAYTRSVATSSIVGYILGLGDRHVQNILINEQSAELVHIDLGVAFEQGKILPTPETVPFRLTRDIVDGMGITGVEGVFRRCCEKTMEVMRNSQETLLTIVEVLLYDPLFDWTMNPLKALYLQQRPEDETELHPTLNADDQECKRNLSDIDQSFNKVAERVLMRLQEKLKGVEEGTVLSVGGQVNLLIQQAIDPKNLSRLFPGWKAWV
Method in brief: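 Buffer was 25 mM HEPES pH 7.5 with MgCl₂, MnCl₂, Brij-35, glycerol, BSA and DTT (0.1% DMSO); reaction ran 30 min at 20 °C and was stopped with 70 mM EDTA. Product captured on anti-myc-coated plates and detected with anti-p53 pS15, HRP secondary and TMB, absorbance at 450 nm.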

Homo sapiens = organism: Homo sapiens; assay: Selectivity ratio of Ki for full length recombinant GST-tagged VPS34 expressed in baculovirus expression system using PI/PS as substrate incubated for 60 mins in presence of ATP at Km concentration by luminescence assay to Ki for full length recombinant FLAG-tagged human ATM assessed as decrease in p53 S15 phosphorylation using full length myc-tagged p53 as substrate incubated for 30 mins in presence of ATP by ELISA
Method in brief: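 ADP-Glo luminescence read-out. ATM reaction: 0.75 nM enzyme, 25 nM myc-p53, 10 μM ATP, 30 min at 20 °C, p53 S15 phosphorylation by ELISA. Ki values are means of at least two experiments.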

[3] = molecular target: T1, Serine-protein kinase ATM; assay: Inhibition of ATM in human U2OS cells assessed as reduction in etoposide-stimulated KAP1 phosphorylation incubated for 60 mins by immunoreactivity assay; format: cell-based
Method in brief: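 U2OS cells plated overnight at 6k cells/well (37 °C, 5% CO₂), then treated with compound titrations (0.3% DMSO) plus 100 μM etoposide for 60 min. Cells fixed in cold methanol and stained for phospho-KAP1 and total KAP1 using IRDye secondaries on a LI-COR Odyssey. IC50 is the mean of at least two experiments.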

[4] = molecular target: Phosphatidylinositol 3-kinase catalytic subunit type 3 (Homo sapiens, UniProt Q8NEB9); assay: Inhibition of full length recombinant GST-tagged human VPS34 expressed in baculovirus expression system using PI/PS as substrate incubated for 60 mins in presence of ATP at Km concentration by luminescence assay
Sequence of Phosphatidylinositol 3-kinase catalytic subunit type 3 (Q8NEB9 whole entry): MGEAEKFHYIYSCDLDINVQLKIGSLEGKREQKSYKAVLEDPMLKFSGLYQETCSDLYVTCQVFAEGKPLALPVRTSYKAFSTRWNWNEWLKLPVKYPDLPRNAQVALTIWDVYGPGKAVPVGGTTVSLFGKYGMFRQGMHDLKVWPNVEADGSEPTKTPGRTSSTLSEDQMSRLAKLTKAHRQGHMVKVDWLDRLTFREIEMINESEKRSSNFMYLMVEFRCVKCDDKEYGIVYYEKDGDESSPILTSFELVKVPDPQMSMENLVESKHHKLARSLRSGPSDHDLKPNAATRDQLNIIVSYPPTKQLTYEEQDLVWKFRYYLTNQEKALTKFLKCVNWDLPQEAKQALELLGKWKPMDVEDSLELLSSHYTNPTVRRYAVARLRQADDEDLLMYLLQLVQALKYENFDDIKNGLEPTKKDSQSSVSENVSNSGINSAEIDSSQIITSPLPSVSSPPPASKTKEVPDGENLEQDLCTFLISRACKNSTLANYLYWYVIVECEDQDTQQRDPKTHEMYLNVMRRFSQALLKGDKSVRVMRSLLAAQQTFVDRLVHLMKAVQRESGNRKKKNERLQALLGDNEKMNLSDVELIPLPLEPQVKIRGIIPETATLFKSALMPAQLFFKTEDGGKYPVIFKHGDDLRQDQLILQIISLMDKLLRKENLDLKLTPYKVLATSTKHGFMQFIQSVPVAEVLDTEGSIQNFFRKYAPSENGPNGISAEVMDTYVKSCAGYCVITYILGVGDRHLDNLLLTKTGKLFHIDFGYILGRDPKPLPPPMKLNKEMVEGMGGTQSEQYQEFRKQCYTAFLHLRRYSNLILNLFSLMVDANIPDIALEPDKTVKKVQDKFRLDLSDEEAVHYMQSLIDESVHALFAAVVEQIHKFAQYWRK

[5] = Apparent permeability across apical to basolateral side in MDCK-MDR1 cells after 1 hr by LC-MS/MS analysis; format: ADME, cell-based, Canis lupus familiaris; conditions: dog
Method in brief: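 MDCKII-MDR1 and wild-type cells seeded at 2 × 10⁵ cells/well on Transwells and cultured 3 days. Test compound at 10 μM in HBSS with 25 mM HEPES, pH 7.4, added apical or basolateral in duplicate. Lucifer yellow used as integrity check; wells above 100 nm/s rejected. Sampled after 1 h at 37 °C and quantified by LC–MS/MS. Papp taken from the apical-to-basal direction.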

[6] = Intrinsic clearance in C57Bl/6 mouse pooled liver microsomes at 1 uM measured up to 40 mins in presence of NADPH by LC-MS/MS analysis; format: ADME, Microsome; conditions: read-out: CLH
Method in brief: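 Reaction started with 1 mM NADPH. Sampled at 0, 5, 10, 20 and 40 min, quenched in acetonitrile with internal standard, and analysed by LC–MS/MS.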

[7] = Effective efflux ratio of apparent permeability across basolateral to apical over apical to basolateral side in MDCK-MDR1 cells assessed as efflux ratio after 1 hr by LC-MS/MS analysis; format: ADME, cell-based, Canis lupus familiaris; conditions: dog, mdck-mdr1, 1 h
Method in brief: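 MDCKII MDR1 and wild-type cells seeded at 2 × 10⁵ cells/well in Transwells, cultured 3 days. Test compounds 10 μM in HBSS with 25 mM HEPES pH 7.4, dosed apical or basolateral in duplicate, 1 h at 37 °C. Lucifer yellow monolayer check, wells above 100 nm/s rejected. LC–MS/MS read-out. ER = Papp B>A/A>B. EER = MDR1 ER over wild-type ER.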

[8] = molecular target: Serine/threonine-protein kinase ATR (Homo sapiens, UniProt Q13535); assay: Inhibition of ATR in human HT-29 cells assessed as reduction in CHK1 phosphorylation incubated for 4 hrs; format: cell-based
Method in brief: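 HT29 cells seeded at 25k/well overnight, then treated with compound titrations (0.3% DMSO) plus 10 μM gemcitabine for 4 h. Cells fixed in paraformaldehyde, permeabilized with Triton-X, and stained for phospho-Chk1 and total Chk1 using LI-COR IRDye detection. Ratio normalized to DMSO and 30 μM AZ-20 controls. IC50 is the mean of at least two experiments.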

[9] = molecular target: DNA-dependent protein kinase catalytic subunit (Homo sapiens, UniProt P78527); assay: Inhibition of DNA-PK isolated from human HeLa nuclear extract using full length His-tagged p53 as substrate measured after 75 mins in presence of ATP by HTRF assay; format: subcellular, Nucleus
Method in brief: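 Buffer was 50 mM HEPES pH 7.5, 5 mM MgCl₂, 0.01% Brij35, 1 mM DTT and 1 μg/mL sheared calf thymus DNA; reaction ran 75 min at 20 °C. Stopped with d2-anti-6HIS and cryptate anti-phospho-p53 antibodies in KF/EDTA buffer. Read at 665/620 nm after 7 h.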

[10] = Aqueous solubility of the compound in pH 7.4; format: physicochemical; conditions: buffer

SMILES	solubility kinetic at 2 h [1]	Ki [2]	Ratio Ki (Homo sapiens)	IC50 [3]	Ki [4]	Papp A→B at 1 h [5]	CLint scaled at 1 µM [6]	Ratio [7]	IC50 [8]	Ki [9]	solubility [10]
O=c1cc(N2CCOCC2)nc(N2C[C@H]3C[C@H]3[C@@H]2Cc2ccccc2)[nH]1	54 µg/mL (≈ 153 µM)	0.2 nM	105	130 nM	21 nM						
O=c1cc(N2CCOCC2)cc(N2CC[C@@H](F)[C@@H]2Cc2ccccc2)[nH]1	> 71 µg/mL	3 nM	43	1300 nM	110 nM	51.8 ×10⁻⁶ cm/s	< 65 mL/min/kg	7.2			
COc1ccc2c(c1)Cc1cccc(-c3cc(N4CCOCC4)nc(O)n3)c1S2	< 2 µg/mL	160 nM	21	> 30000 nM	3300 nM						
Oc1cc(N2CCOCC2)nc(N2CCC[C@@H]2Cc2ccccc2)n1	34 µg/mL (≈ 99.9 µM)	1 nM	16	500 nM	16 nM	77.5 ×10⁻⁶ cm/s	261 mL/min/kg	4.5			
O=c1cc(N2CCOCC2)cc(N2CCC(Cc3ccccc3)C2)[nH]1 (stereo unspecified)	5 µg/mL (≈ 14.7 µM)	> 1200 nM		> 30000 nM							
COc1ccc2c(c1)Cc1cccc(-c3cc(=O)cc(N4CCOCC4)[nH]3)c1S2	3 µg/mL (≈ 7.38 µM)	110 nM		> 30000 nM							
O=c1cc(N2CCOCC2)cc(N2CCC[C@H]2Cc2ccccc2)[nH]1	> 55 µg/mL	> 900 nM	> 1	> 30000 nM	630 nM						
C[C@@H]1CN(c2cc(=O)[nH]c(N3C[C@H]4C[C@H]4[C@@H]3Cc3ccccc3)n2)CCO1	48 µg/mL (≈ 131 µM)	2 nM	490		880 nM						
C[C@@H]1CN(c2cc(N3C[C@@H]4C[C@@H]4[C@@H]3Cc3ccccc3)[nH]c(=O)c2)CCO1	23 µg/mL (≈ 62.9 µM)				750 nM				13000 nM	7 nM	
O=c1cc(N2CCOCC2)nc(N2CCCCC[C@@H]2Cc2ccccc2)[nH]1	48 µg/mL (≈ 130 µM)	0.1 nM	80	200 nM	8 nM	58.1 ×10⁻⁶ cm/s	287 mL/min/kg	3.1			
C[C@@H]1CN(c2cc(=O)[nH]c(N3CCCCC[C@@H]3Cc3ccccc3)n2)CCO1	11 µg/mL (≈ 28.8 µM)	1 nM	840		840 nM						
C[C@@H]1CN(c2cc(=O)[nH]c(N3C[C@@H]4C[C@@H]4[C@@H]3Cc3ccccc3)n2)CCO1	< 2 µg/mL	0.9 nM	1700		1500 nM						
C[C@@H]1CN(c2cc(N3C[C@H]4C[C@H]4[C@@H]3Cc3ccccc3)[nH]c(=O)c2)CCO1	62 µg/mL (≈ 170 µM)				> 5000 nM						
C[C@@H]1CN(c2cc(N3CCCCC[C@@H]3Cc3ccccc3)[nH]c(=O)c2)CCO1	70 µg/mL (≈ 183 µM)	1 nM	200	1600 nM	1800 nM						
O=c1cc(N2CCOCC2)cc(N2C[C@@H]3C[C@@H]3[C@@H]2Cc2ccccc2)[nH]1	52 µg/mL (≈ 148 µM)	0.3 nM	13	150 nM	4 nM	81.2 ×10⁻⁶ cm/s	177 mL/min/kg	2.9			
COc1ccc2c(c1)Cc1cccc(-c3nc(O)cc(N4CCOCC4)n3)c1S2	2 µg/mL (≈ 4.91 µM)	> 1600 nM		> 30000 nM	> 5000 nM						
COc1ccc2c(c1)Cc1cccc(-c3cc(N4CCOCC4)cc(=O)[nH]3)c1S2	14 µg/mL (≈ 34.4 µM)	4 nM	33	880 nM	130 nM						
COc1ccc2c(c1)Cc1cccc(-c3cc(N4CCOCC4)cc(OC)n3)c1S2	< 2 µg/mL	> 1600 nM	> 3	> 30000 nM	> 5000 nM						
COc1ccc2c(c1)Cc1cccc(-c3cc(N4CCOCC4)cc(=O)n3C)c1S2	10 µg/mL (≈ 23.8 µM)	> 1200 nM	> 1	> 30000 nM	910 nM						
O=c1cc(N2CCOCC2)cc(N2CCC[C@@H]2Cc2ccccc2)[nH]1	> 68 µg/mL	6 nM	1		9 nM	59.9 ×10⁻⁶ cm/s	115 mL/min/kg	4.8			
O=c1cc(N2CCOCC2)nc(N2C[C@@H]3C[C@@H]3[C@@H]2Cc2ccccc2)[nH]1	< 2 µg/mL	0.6 nM	8		5 nM						
O=c1cc(N2CCOCC2)cc(N2CCCC[C@@H]2Cc2ccccc2)[nH]1	59 µg/mL (≈ 167 µM)				170 nM				8000 nM		
COc1ccc2c(c1)Cc1cccc(-c3cc(=O)cc(N4CCOCC4)o3)c1S2	11 µg/mL (≈ 27 µM)										1 µg/mL (≈ 2.45 µM)
CO[C@@H]1CCN(c2cc(N3CCOCC3)cc(=O)[nH]2)[C@H]1Cc1ccccc1	72 µg/mL (≈ 195 µM)	23 nM		3500 nM		31.9 ×10⁻⁶ cm/s	< 65 mL/min/kg	12			
O=c1cc(N2CCOCC2)cc(N2CCCC2Cc2ccccc2)[nH]1 (racemic)	> 68 µg/mL	30 nM	2	4000 nM	49 nM						
O=c1cc(N2CCOCC2)cc(N2CCC(F)(F)[C@@H]2Cc2ccccc2)[nH]1	65 µg/mL (≈ 173 µM)	6 nM	6.5		39 nM	75.2 ×10⁻⁶ cm/s	< 65 mL/min/kg	2.6			
COc1ccc2c(c1)Cc1cccc(-c3cc(N4CCOCC4)[nH]c(=O)c3)c1S2		> 1000 nM		> 30000 nM							
Oc1cc(N2CCC[C@@H]2Cc2ccccc2)nc(N2CCOCC2)n1	59 µg/mL (≈ 173 µM)	87 nM	3	> 30000 nM	270 nM						
COc1ccc2c(c1)Cc1cccc(-c3cc(O)nc(N4CCOCC4)n3)c1S2	4 µg/mL (≈ 9.82 µM)	25 nM	1	6700 nM	35 nM						
